Active and inactive are the calls of the source. The rule behind the calls is not given here.
Legend:
[1] = tested on: SN12C; test: Cytotoxicity against human SN12C cells after 48 hrs by SRB assay; assay type: functional
Method in brief: (§1)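 NCI-60 five-dose mode on the full human tumour line panel. Concentrations ran from 100 to 0.01 µM with 48 h continuous exposure. Growth was estimated by SRB protein staining against untreated controls, and IC50 values were derived from the dose–response.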

[2] = tested on: SK-MEL-2; test: Cytotoxicity against human SK-MEL-2 cells after 48 hrs by SRB assay; assay type: functional; conditions: SK-MEL-2, 48 h
Method in brief: (§2)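 NCI-60 five-dose screen: cells exposed continuously for 48 h across 100 to 0.01 µM. Growth or viability estimated by sulforhodamine B protein staining, read spectrophotometrically against untreated controls; IC50 taken from the dose-response.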

[3] = tested on: MDA-MB-435; test: Cytotoxicity against human MDA-MB-435 cells after 48 hrs by SRB assay; assay type: functional, cell-based; conditions: MDA-MB-435, 48 h; method in brief: as §2
[4] = Cytotoxicity against human UO31 cells after 48 hrs by SRB assay; assay type: functional; conditions: UO-31, 48 h; method in brief: as §1
[5] = tested on: KM12; test: Cytotoxicity against human KM12 cells after 48 hrs by SRB assay; assay type: functional; conditions: KM12, 48 h
Method in brief: (§3)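 NCI-60 five-dose testing, 100 to 0.01 µM, under a 48 h continuous-exposure protocol. Growth estimated by SRB protein assay, read spectrophotometrically against untreated controls; IC50 derived from the dose-response.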

[6] = tested on: SR; test: Cytotoxicity against human SR cells after 48 hrs by SRB assay; assay type: functional; method in brief: as §1
[7] = tested on: MDA-MB-435; test: Cytotoxicity against human MDA-MB-435 cells after 48 hrs by MTT assay; assay type: functional, cell-based; conditions: MDA-MB-435, 48 h
Method in brief: (§4)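 Melanoma lines grown at 37 °C in humidified 5% CO2: MDA-MB-435 in DMEM/Ham's F12 1:1 with 10% FCS and antibiotics, SK-MEL-2 in RPMI-1640 with 10% FCS. Cells plated 24 h, then exposed 48 h to 100–0.01 µM (dilutions from fresh 100 µM stock in medium). MTT 0.5 mg/mL added for 4 h, crystals dissolved in EtOH/DMSO 1:1, absorbance read at 540 nm. Mean ± SD of three independent experiments.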

[8] = tested on: MDA-MB-435; test: Cytotoxicity against human MDA-MB-435 cells assessed as cell growth at 10 uM after 48 hrs by MTT assay relative to untreated control; assay type: functional; conditions: MDA-MB-435, 48 h, read-out: Activity; method in brief: as §4
[9] = tested on: A498; test: Cytotoxicity against human A498 cells after 48 hrs by SRB assay; assay type: functional; conditions: A498, 48 h; method in brief: as §3
[10] = tested on: SW-620; test: Cytotoxicity against human SW620 cells after 48 hrs by SRB assay; assay type: functional; conditions: SW-620, 48 h; method in brief: as §1
[11] = tested on: 786-0; test: Cytotoxicity against human […] cells after 48 hrs by SRB assay; assay type: functional; conditions: 786-0, 48 h; method in brief: as §3
[12] = tested on: MCF7; test: Cytotoxicity against human MCF7 cells after 48 hrs by SRB assay; assay type: functional; conditions: MCF7, 48 h; method in brief: as §3
[13] = tested on: NCI-H522; test: Cytotoxicity against human NCI-H522 cells after 48 hrs by SRB assay; assay type: functional; conditions: NCI-H522, 48 h; method in brief: as §2
[14] = tested on: NCI-H460; test: Cytotoxicity against human NCI-H460 cells after 48 hrs by SRB assay; assay type: functional; conditions: NCI-H460, 48 h; method in brief: as §2
[15] = tested on: HOP-92; test: Cytotoxicity against human HOP92 cells after 48 hrs by SRB assay; assay type: functional; conditions: HOP-92, 48 h; method in brief: as §3
[16] = biological target: Glycogen synthase kinase-3 beta (Homo sapiens) (UniProt P49841); test: Inhibition of human GSK3 beta at 10 uM
Method in brief: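 Kinase selectivity panel of 19 protein tyrosine kinases and 30 serine/threonine kinases, run by a contract lab (CEREP). Each compound was tested at a single dose of 10 μM in duplicate.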

[17] = tested on: MDA-MB-435; test: Cytotoxicity against human MDA-MB-435 cells at 5 uM after 24 hrs by MTT assay; assay type: functional
Method in brief: (§5)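 MDA-MB-435 cells in DMEM/Ham's F12 (1:1) with 10% FCS, 37 °C, 5% CO2. Time course at a fixed 5 µM, incubated 8, 16, 24 or 48 h. Viability then read by MTT reduction (0.5 mg/mL, 4 h), formazan dissolved in EtOH/DMSO, absorbance at 540 nm, as percent living cells.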

[18] = tested on: ACHN; test: Cytotoxicity against human ACHN cells after 48 hrs by SRB assay; assay type: functional; method in brief: as §3
[19] = Cytotoxicity against human UACC257 cells after 48 hrs by SRB assay; assay type: functional; conditions: UACC-257, 48 h; method in brief: as §1
[20] = tested on: NCI-H322M; test: Cytotoxicity against human NCI-H322M cells after 48 hrs by SRB assay; assay type: functional; method in brief: as §2
[21] = tested on: MOLT-4; test: Cytotoxicity against human MOLT4 cells after 48 hrs by SRB assay; assay type: functional; conditions: MOLT-4, 48 h; method in brief: as §2
[22] = tested on: K562; test: Cytotoxicity against human K562 cells after 48 hrs by SRB assay; assay type: functional; conditions: K562, 48 h; method in brief: as §3
[23] = tested on: MDA-MB-435; test: Induction of apoptosis in human MDA-MB-435 cells assessed as nuclei fragmentation at 5 uM after 20 hrs by Hoechst 33342 staining-based phase-contrast microscopy; assay type: functional, cell-based
[24] = tested on: PC-3; test: Cytotoxicity against human PC3 cells after 48 hrs by SRB assay; assay type: functional; conditions: PC-3, 48 h; method in brief: as §2
[25] = tested on: MDA-MB-435; test: Cell cycle arrest in human MDA-MB-435 cells assessed as accumulation at subG1 phase at 5 uM after 48 hrs by propidium iodide staining-based FACS analysis (reference value: 0.1%); assay type: functional
[26] = tested on: OVCAR-8; test: Cytotoxicity against human OVCAR8 cells after 48 hrs by SRB assay; assay type: functional; conditions: OVCAR-8, 48 h; method in brief: as §2
[27] = tested on: SNB-75; test: Cytotoxicity against human SNB75 cells after 48 hrs by SRB assay; assay type: functional; conditions: SNB-75, 48 h; method in brief: as §1
[28] = tested on: MDA-MB-435; test: Cytotoxicity against human MDA-MB-435 cells at 5 uM by MTT assay; assay type: functional, cell-based; conditions: TDE = time-dependent effect; method in brief: as §5
[29] = read-out: LC50 (the source's name)

Chain of Glycogen synthase kinase-3 beta (Homo sapiens) (P49841 whole entry, looked up): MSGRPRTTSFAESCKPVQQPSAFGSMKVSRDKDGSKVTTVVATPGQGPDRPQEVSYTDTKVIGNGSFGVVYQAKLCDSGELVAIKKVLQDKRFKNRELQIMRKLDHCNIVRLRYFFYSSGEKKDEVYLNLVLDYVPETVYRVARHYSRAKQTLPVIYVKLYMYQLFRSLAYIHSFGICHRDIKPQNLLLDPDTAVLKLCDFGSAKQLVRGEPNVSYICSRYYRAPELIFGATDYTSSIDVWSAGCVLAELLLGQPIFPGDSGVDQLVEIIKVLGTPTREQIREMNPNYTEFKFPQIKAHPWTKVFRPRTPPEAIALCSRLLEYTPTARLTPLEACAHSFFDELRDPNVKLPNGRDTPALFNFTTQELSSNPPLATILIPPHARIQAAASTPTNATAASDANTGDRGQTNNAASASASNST

Question: Which GI50 [1] does the source give for `C[C@@H]1NC(c2ccc(Br)cc2)=Nc2nc3ccccn3c2C1=O` here?
Answer: 17.6 µM

Question: What about the TGI [1] of the same compound?
Answer: > 100 µM

Question: And the CC50 [1, 29]?
Answer: > 100 µM

Question: What about the GI50 [2] of the same compound?
Answer: 15.7 µM

Question: What about the TGI [2] of the same compound?
Answer: > 100 µM

Question: What about the CC50 [2, 29] of the same compound?
Answer: > 100 µM

Question: And the GI50 [3]?
Answer: 1.33 µM

Question: What about the IC50 [3] of the same compound?
Answer: 1.3 µM

Question: And the LC50 [3]?
Answer: > 100 µM

Question: And the TGI [3]?
Answer: 7.1 µM

Question: And the GI50 [4]?
Answer: 8.11 µM

Question: What about the TGI [4] of the same compound?
Answer: > 100 µM

Question: And the CC50 [4, 29]?
Answer: > 100 µM

Question: What about the GI50 [5] of the same compound?
Answer: 3.39 µM

Question: And the TGI [5]?
Answer: > 100 µM

Question: What about the CC50 [5, 29] of the same compound?
Answer: > 100 µM

Question: What about the GI50 [6] of the same compound?
Answer: 2.42 µM

Question: And the TGI [6]?
Answer: > 100 µM

Question: What about the CC50 [6, 29] of the same compound?
Answer: > 100 µM

Question: And the IC50 [7]?
Answer: 1.7 µM

Question: And the growth at 10 µM [8]?
Answer: -15%

Question: What about the GI50 [9] of the same compound?
Answer: 3.26 µM

Question: What about the TGI [9] of the same compound?
Answer: 38.2 µM

Question: What about the CC50 [9, 29] of the same compound?
Answer: > 100 µM

Question: And the GI50 [10]?
Answer: 3.75 µM

Question: What about the TGI [10] of the same compound?
Answer: > 100 µM

Question: What about the CC50 [10, 29] of the same compound?
Answer: > 100 µM

Question: And the GI50 [11]?
Answer: 28.3 µM

Question: And the TGI [11]?
Answer: > 100 µM

Question: What about the CC50 [11, 29] of the same compound?
Answer: > 100 µM

Question: And the GI50 [12]?
Answer: 2.99 µM

Question: What about the TGI [12] of the same compound?
Answer: > 100 µM

Question: What about the CC50 [12, 29] of the same compound?
Answer: > 100 µM

Question: And the GI50 [13]?
Answer: 3.23 µM

Question: What about the TGI [13] of the same compound?
Answer: 18.4 µM

Question: And the CC50 [13, 29]?
Answer: > 100 µM

Question: And the GI50 [14]?
Answer: 3.06 µM

Question: What about the TGI [14] of the same compound?
Answer: > 100 µM

Question: What about the CC50 [14, 29] of the same compound?
Answer: > 100 µM

Question: What about the GI50 [15] of the same compound?
Answer: 1.16 µM

Question: What about the TGI [15] of the same compound?
Answer: 22.9 µM

Question: What about the CC50 [15, 29] of the same compound?
Answer: > 100 µM

Question: What about the inhibition [16] of the same compound?
Answer: inactive

Question: And the Activity [17]?
Answer: 10%

Question: And the GI50 [18]?
Answer: 6.75 µM

Question: What about the TGI [18] of the same compound?
Answer: > 100 µM

Question: What about the CC50 [18, 29] of the same compound?
Answer: > 100 µM

Question: What about the GI50 [19] of the same compound?
Answer: 35.2 µM

Question: What about the TGI [19] of the same compound?
Answer: > 100 µM

Question: And the CC50 [19, 29]?
Answer: > 100 µM

Question: And the GI50 [20]?
Answer: 23.6 µM

Question: And the TGI [20]?
Answer: > 100 µM

Question: What about the CC50 [20, 29] of the same compound?
Answer: > 100 µM

Question: And the GI50 [21]?
Answer: 12.8 µM

Question: And the TGI [21]?
Answer: > 100 µM

Question: What about the CC50 [21, 29] of the same compound?
Answer: > 100 µM

Question: And the GI50 [22]?
Answer: 4.13 µM

Question: What about the TGI [22] of the same compound?
Answer: > 100 µM

Question: What about the CC50 [22, 29] of the same compound?
Answer: > 100 µM

Question: What about the Activity [23] of the same compound?
Answer: Active

Question: What about the GI50 [24] of the same compound?
Answer: 5.7 µM

Question: And the TGI [24]?
Answer: > 100 µM

Question: And the CC50 [24, 29]?
Answer: > 100 µM

Question: And the Activity [25]?
Answer: 8.6%

Question: And the GI50 [26]?
Answer: 17 µM

Question: And the TGI [26]?
Answer: > 100 µM

Question: And the CC50 [26, 29]?
Answer: > 100 µM

Question: What about the GI50 [27] of the same compound?
Answer: 0.7 µM

Question: What about the TGI [27] of the same compound?
Answer: 7.06 µM

Question: What about the CC50 [27, 29] of the same compound?
Answer: > 100 µM

Question: What about the Activity [28] of the same compound?
Answer: tde

From ChEMBL document CHEMBL3124806, “Imidazopyridine-fused [1,3]-diazepinones: synthesis and antiproliferative activity” (Eur J Med Chem, 2014)
